A short description of this data set: Toxicity liver stage against HepG2, at 10uM. The following applies: human, HepG2-A16-CD81EGFP cells; read-out: INHIBITION
Also on record: test concentration 10 uM, cell line HepG2-A16-CD81EGFP. The format is cell-based. An outline of the steps:
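Uninfected HepG2-A16-CD81EGFP cells, 3 × 10^3 per well, 1536-well, plated on prespotted compound at 10 μM final, parasite-free screening media added to match infected plates; puromycin 10 μM positive, DMSO 0.5% negative; run in parallel with 48 h PbLuc assay at 37 °C, 5% CO2; viability by CellTiter-Glo luminescence, normalized to controls.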
Take `CC(C)NC(=O)c1cc2c(nc1N(C)C)CCN(S(=O)(=O)C1CC1)CC2`: the cytotoxicity at 10 µM is -149%. In the case of `O=C(C1SCCc2sccc21)N1CCN(CCO)CC1` (stereo not drawn) it was -19.8%; in that of `CN(Cc1ncc(C(C)(C)C)o1)C1CCCN(c2cccnn2)C1` (stereo not drawn), -16.1%; in that of `Cc1ccc(C(=O)N2CCCCC2c2[nH]ncc2S(C)(=O)=O)cn1` (stereo not drawn), -6.72%. For the compound `Nc1nccnc1C1CN(C(=O)c2cnccn2)CCO1` (stereo not drawn), the cytotoxicity at 10 µM is -9.17%. Regarding `CC(C)CNC(=O)N1CC[C@@H]2CN(Cc3cccnc3)S(=O)(=O)[C@@H]2CC1`, the cytotoxicity at 10 µM was -93.6%.

`O=C(NCc1csc2ccccc12)NCC1(O)CCSC1` (stereo not drawn): the cytotoxicity at 10 µM was determined as 3.19%. In the case of `COc1cccc(-c2n[nH]c3c2CN(C(=O)c2cc(C)n(C)n2)CC3)c1`, the cytotoxicity at 10 µM is -0.159%. The same measure for `O=C(CC1CC1)N[C@@H]1CN(C(=O)c2ccsc2)C[C@@H]2CCCO[C@@H]21`: -109%; for `CSCCC(NC(=O)c1ccco1)C(=O)N(C)Cc1ccsc1` (stereo not drawn): -0.0681%; for `Cc1cc(C)n(C2CCCN(C(=O)c3c[nH]c(=O)c(Cl)c3)C2)n1` (stereo not drawn): -5.03%. Regarding `CS(=O)(=O)NCCNC(=O)NC1(c2ccc(Cl)cc2)CCC1`, the cytotoxicity at 10 µM is -2.48%. On to `CC(=O)N1[C@H](CN(C)C)C[C@@H]2CN(C(=O)c3ccno3)CC[C@@H]21`, for which the cytotoxicity at 10 µM came out at 4.35%. Regarding `CCC(CNC(=O)Cc1c(C)noc1C)N1CCCC1` (stereo not drawn), the cytotoxicity at 10 µM was -46.3%.

As for `CC1CN(Cc2nnsc2Cl)CCN1c1nccs1` (stereo not drawn), the cytotoxicity at 10 µM is -39.3%.

Take `Cc1c(Cl)cccc1NCc1nc2n(n1)CCCCC2`: the cytotoxicity at 10 µM came out at 10.6%.

`O=C(NCC1CC1)C1CSCN1S(=O)(=O)c1ccccc1` (stereo not drawn): the cytotoxicity at 10 µM is -4.43%. On to `Cn1ccc(C(=O)N(CC(F)(F)F)c2cccc(Cl)c2)cc1=O`, for which the cytotoxicity at 10 µM was -0.0519%.

Regarding `CCn1ccnc1CN1CCN(CC(=O)NC2CCOCC2)CC1`, the cytotoxicity at 10 µM was -6.22%.

`Cc1ncsc1C(=O)OCCN1CCCc2ccccc21`: the cytotoxicity at 10 µM came to 2.42%. Regarding `CC(C)n1cnnc1CN(C)Cc1ccoc1`, the cytotoxicity at 10 µM was 3.15%.

Regarding `Cc1ccc(C(=O)N2CCOCC2)cc1NCc1ccsc1`, the cytotoxicity at 10 µM is -6.96%. `CCO[C@H]1C[C@@H](O)C12CCN(C1CCN(c3ccccc3)CC1)CC2`: the cytotoxicity at 10 µM was 4.24%. As to `COCc1nc2cc(NCc3ccc(CO)o3)ccc2o1`, the cytotoxicity at 10 µM is -16.2%. `COc1ccc(C2(NCc3noc(C4CC4)n3)CCOCC2)cc1`: the cytotoxicity at 10 µM was -6.44%. In the case of `CCOC(=O)NCCC(=O)NCc1ccc(Oc2cccc(F)c2)nc1`, the cytotoxicity at 10 µM is 10.9%.

On to `N#Cc1cccc(Cl)c1NCCCc1nc(=O)[nH][nH]1`, for which the cytotoxicity at 10 µM stood at 24.2%.

For the compound `O=C(NCc1csc(Br)c1)c1ccncc1`, the cytotoxicity at 10 µM stood at 4.38%. For the compound `Cn1cc(C2CCCN2C(=O)COC2CCCCC2)cn1` (stereo not drawn), the cytotoxicity at 10 µM is -8.79%. With `CN1CCN(c2nsc(-c3ccccc3)c2C#N)CC1`, the cytotoxicity at 10 µM is 1.28%. In the case of `COCCCNC(=O)Nc1ccc(-n2cncn2)c(C(F)(F)F)c1`, the cytotoxicity at 10 µM was -6.98%. Take `Cc1cnc(N2CC[C@H]3[C@@H]2CCC(=O)N3c2cccnc2)nc1`: the cytotoxicity at 10 µM was -0.298%.

Turning to `Cc1cc(C(=O)N2CCCC2c2nnc3n2CCCCC3)on1` (stereo not drawn), the cytotoxicity at 10 µM worked out at 1.68%. With `CCN(CC)CCN(CC(C)C)c1cc(C(F)(F)F)nc2ncnn12`, the cytotoxicity at 10 µM was -5.39%. In the case of `CN(Cc1cccnc1)Cc1cncc2c1CCN(Cc1ccoc1)C2`, the cytotoxicity at 10 µM is -100%. For the compound `Cc1ccc(N(C)C2CCCN(C(=O)Nc3ccc(F)cc3F)C2)cc1` (stereo not drawn), the cytotoxicity at 10 µM is -8.19%. As to `Cc1c(C)n(Cc2ccccn2)c2nc3c(c(N)c12)CCCCC3`, the cytotoxicity at 10 µM was 3.3%. In the case of `CN(Cc1cccs1)C(=O)CNC1CCc2ncnn2C1` (stereo not drawn) it was 3.03%.

Consider `CN(C)C(=O)C1CCCN1CCCNC(=O)Cc1ccccc1F` (stereo not drawn), for which the cytotoxicity at 10 µM was 0.646%. Consider `OCC1(CC2CC2)CCCN(Cc2cnc(N3CCOCC3)nc2)C1` (stereo not drawn), for which the cytotoxicity at 10 µM was -0.274%. As for `Cc1ccc(OCC(=O)NCC(C)C)nc1`, the cytotoxicity at 10 µM was -18.3%. In the case of `CC(=O)N1CCc2nnc(C3CCCN3CC3CCCCC3)n2CC1` (stereo not drawn) it was -1.54%; in that of `CC(C)(NCC(=O)NCC(F)(F)F)c1ccc2c(c1)OCCO2`, -8.23%. Turning to `CC(C)c1cc(NC(=O)CN2CCc3cncnc3C2)on1`, the cytotoxicity at 10 µM is -8.83%. With `Cc1nnc(CN2CCN(Cc3nccn3C)CC2)n1C`, the cytotoxicity at 10 µM was -2.4%. The same measure for `CS(=O)(=O)N1CC2(CCN(C(=O)c3csnn3)CC2)c2ccccc21`: 7.88%; for `CC(NC(=O)NCCCn1cncn1)c1ccc2c(c1)OCCO2` (stereo not drawn): -6.85%. In the case of `COc1ccc(S(=O)(=O)NCCCc2nnc3nc(C)cc(C)n23)cc1` it was 5.05%; in that of `CCSc1cc(C(=O)N(C(C)C)C2CC2)ccn1`, 6.27%; in that of `Cc1nnc(C(C)Nc2cccc(COCCc3ccccc3)c2)o1` (stereo not drawn), -3.51%. Regarding `CC(=O)Nc1nc(C2CCN(C(=O)c3cncs3)CC2)cs1`, the cytotoxicity at 10 µM is -8.91%. Turning to `CN(C)c1ncnc2c1CCN(C(=O)c1sccc1S(N)(=O)=O)C2`, the cytotoxicity at 10 µM stood at 0.192%. In the case of `CCCC(=O)Nc1cc(C(=O)NC(C)Cc2ccncc2)ccc1C` (stereo not drawn) it was 2.52%. For `CCn1cc(NC(=O)CCc2ccc3c(c2)OCCCO3)cn1`, the cytotoxicity at 10 µM is -9.26%.

With `Cc1nc2c(c(=O)n1C)CN(C(=O)C1CCCN(C(=O)N(C)C)C1)C2` (stereo not drawn), the cytotoxicity at 10 µM was -5.18%.

With `COc1ccc(Br)c(C(=O)NC(CC(=O)O)c2cccs2)c1` (stereo not drawn), the cytotoxicity at 10 µM was -3.48%. On to `Cc1nc(-c2cc(Cl)c3c(c2)CC(CN)O3)c[nH]1` (stereo not drawn), for which the cytotoxicity at 10 µM is -12.2%. Consider `CC(c1ccon1)N(C)C(=O)C1CCN(C(=O)C2CC2)CC1` (stereo not drawn), for which the cytotoxicity at 10 µM was -2.71%.

As to `Cc1ccc(-n2nnc(C(=O)NS(C)(=O)=O)c2C2CC2)cc1`, the cytotoxicity at 10 µM is -13.9%. As for `Cc1c(NC(C)C(C)C)cccc1C(=O)NCc1nnc(C)n1C` (stereo not drawn), the cytotoxicity at 10 µM worked out at 6.45%. For `O=C(C1CCC1)N1CCN(Cc2ccc(F)cc2)[C@H]2CS(=O)(=O)C[C@H]21`, the cytotoxicity at 10 µM is 1.65%. With `O=C1NCCN2CCN(C(=O)NCCc3ccccc3)CC12` (stereo not drawn), the cytotoxicity at 10 µM was found to be 17.6%. Take `Cn1cc(C(C)(O)CNC(=O)c2cc(Br)cn2C)cn1` (stereo not drawn): the cytotoxicity at 10 µM was -51.1%.

On to `O=C(O)c1cn(CC2CCCN(c3cnc4ccccc4n3)C2)nn1` (stereo not drawn), for which the cytotoxicity at 10 µM was determined as 1.57%. As to `CC(C)(C)CN1CCC(c2nccnc2Nc2cnccn2)CC1`, the cytotoxicity at 10 µM was -4.98%. As for `O=C(O)c1cc(S(=O)(=O)Nc2ccccc2)cc2c1OCCO2`, the cytotoxicity at 10 µM is -9.26%. With `CCn1nc(C(=O)N2CCCC(n3cncn3)C2)ccc1=O` (stereo not drawn), the cytotoxicity at 10 µM was -3.3%.

Consider `Cc1cnc(CNc2ccccc2CN(C)C(=O)c2cccs2)o1`, for which the cytotoxicity at 10 µM was -3.83%. The same measure for `CC(=O)NCCNC(=O)c1sc(-c2ccc(Cl)s2)nc1C`: -1.28%; for `Cn1nc(Cn2ccnc2)c2c1CN(c1nccs1)C2`: 3.61%. Take `COc1ccc(-n2cc(CNC(=O)c3ccccn3)nn2)cc1`: the cytotoxicity at 10 µM is -4.05%. As for `Cc1ccc(C(=O)N2C[C@H]3CC[C@@H](C2)N(Cc2ccccc2)C3)cn1`, the cytotoxicity at 10 µM was -140%. In the case of `c1cc(-c2n[nH]cc2-c2ccnc(N3CCCC3)n2)ccn1` it was -0.779%. For `OC(COCc1ccc(Cl)cc1)CN1CC(n2cccn2)C1` (stereo not drawn), the cytotoxicity at 10 µM is -6.25%. Turning to `CN(C)Cc1nnc(C2CCN(C(=O)CCc3cccs3)CC2)n1C`, the cytotoxicity at 10 µM was -15.9%.

`CN(C)c1cc(CNC(=O)C2COc3ccccc3O2)ccn1` (stereo not drawn): the cytotoxicity at 10 µM is 2.5%. As for `O=S(=O)(c1cccs1)N1Cc2nc(CN3CCCCC3)oc2C1`, the cytotoxicity at 10 µM was -121%. As for `Cc1ncsc1-c1nc(CC2CCN(C)CC2)nn1Cc1ccccc1`, the cytotoxicity at 10 µM came to 10.2%. Regarding `CCC(C)C(=O)N(Cc1ccccn1)C1CC1` (stereo not drawn), the cytotoxicity at 10 µM was -44.5%. The same measure for `CCC(CC)NC(=O)c1ccc2nnc(C3CCN(C(C)=O)C3)n2c1` (stereo not drawn): -2.19%; for `OCCCNc1cccc(COC2CCCCC2)c1`: -0.23%; for `Cn1c(CCNC(=O)Nc2cn[nH]c2)nc2ccc(F)cc21`: -6.97%. The same measure for `c1cncc(-c2nccc(CN3CCCC3)n2)c1`: 2.34%. `O=C(c1scc2c1OCCO2)N1CCOC(Cc2ccc(F)cc2)C1` (stereo not drawn): the cytotoxicity at 10 µM stood at 1.73%.

As for `O=C(c1cscn1)N1CCn2cnc(COCC3CC3)c2C1`, the cytotoxicity at 10 µM is -4.6%. The same measure for `COc1ncccc1C(=O)N1CCC(c2nnc(C3CC3)o2)CC1`: 3.61%. In the case of `CC1CCN(C(=O)C(C)Oc2ccc3c(c2)OCO3)CC1` (stereo not drawn) it was -1.9%; in that of `c1csc(-c2noc(CN3CCc4c(ncn4C4CC4)C3)n2)c1`, 5.93%; in that of `O=C(CN1CCS(=O)(=O)CC1)NC1CCCOc2ccccc21` (stereo not drawn), 4.81%. For `O=C(Cc1ccc(F)cc1)NCCNCC1CNc2ccnn2C1` (stereo not drawn), the cytotoxicity at 10 µM is -3.47%. Consider `OCC1(CC2CC2)CCCN(Cc2ccc(C(F)(F)F)nc2)C1` (stereo not drawn), for which the cytotoxicity at 10 µM was -5.96%.

In the case of `O=C1NC2(CCN(C(=O)Cc3ccsc3)CC2)CC1c1ccncc1` (stereo not drawn), the cytotoxicity at 10 µM was 5.06%. In the case of `CC(NC(=O)CCCOc1ccccc1)c1nnc2n1CCCCC2` (stereo not drawn) it was -9.51%; in that of `CCOC(C)c1nccn1Cc1c(C)noc1C` (stereo not drawn), 3.11%; in that of `Cc1cc(C)c(C#N)c(NCCn2cnnc2C(C)C)n1`, 10.2%. The same measure for `Cc1noc(C)c1CNS(=O)(=O)N(C)Cc1ccccc1Br`: 17.8%. Turning to `Cc1c(C(=O)N2CCC2(C)C)nnn1-c1cccc2cnccc12`, the cytotoxicity at 10 µM is -2.15%. For the compound `CC(C)CCN1CCc2[nH]nc(C(=O)N3CC=CC3)c2C1`, the cytotoxicity at 10 µM was -121%.

These data come from ChEMBL document CHEMBL4513216, “Probing the Open Global Health Chemical Diversity Library for Multistage-Active Starting Points for Next-Generation Antimalarials” (ACS Infect Dis, 2020).
